This is a sample that favours compounds with a hit; in the whole collection about 1.8% have one here.
Beta2AR agonist: human beta-2 adrenergic receptor agonism by FAP; Am2.2-beta2AR cells, FAP receptor internalization, flow cytometry; response, % (test concentration not listed); 340,000 tested, 0.43% active;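 active = response above a set limit, near 3 SD of response in nonfluorescent compounds, cut at about 42% in these data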
CCR6 antag: CCR6 (human) receptor antagonism | 340,000 tested, 0.49% active | CHO-K1 CCR6 PathHunter beta-arrestin, luminescence, CCL20-stimulated | inhibition, % at 20 µM;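 active = compounds whose inhibition of the agonist-driven luminescence signal at 20 µM reaches about 50%, limit read from the data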;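 also: cells stimulated with CCL20 at 14 nM final; plate controls were DMSO with CCL20 for no effect and DMSO without agonist for full effect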
Target sequence (P51684 whole entry, looked up): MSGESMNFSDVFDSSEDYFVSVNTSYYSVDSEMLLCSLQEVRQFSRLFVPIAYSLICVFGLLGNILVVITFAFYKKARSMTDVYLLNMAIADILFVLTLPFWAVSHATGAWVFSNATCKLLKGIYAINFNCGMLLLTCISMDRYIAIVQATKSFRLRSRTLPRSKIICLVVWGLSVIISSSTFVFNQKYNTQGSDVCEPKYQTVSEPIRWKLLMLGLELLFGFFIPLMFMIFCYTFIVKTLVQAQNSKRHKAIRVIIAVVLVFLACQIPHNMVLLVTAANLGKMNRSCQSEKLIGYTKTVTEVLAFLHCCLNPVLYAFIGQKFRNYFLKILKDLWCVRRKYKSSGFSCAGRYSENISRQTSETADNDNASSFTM
EBI2 block: EBI2 (human) antagonism; inhibition, % at 5 µM; EBI2 beta-arrestin recruitment, luminescence, 7a,25-OHC stimulated; P32249; 360,000 tested, 0.81% active; in the data active = inhibition above about 38%;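 also: enzyme fragment complementation signal reports receptor beta-arrestin coupling in cells; 0% = agonist plus DMSO wells and 100% = wells without agonist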
APJ agonist: APJ receptor agonism; CHO-K1 APJ PathHunter beta-arrestin, luminescence; 0% DMSO wells, 100% apelin; activation, % at 20 µM; 330,000 tested, 0.11% active; AID 2520;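 active = activation more than six SD over the plate average, tested at 20 µM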;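 also: 0% = DMSO alone and 100% = apelin-13 at 10 nM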
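Assay system: CHO-K1 APJ beta-arrestin complementation cell line / Compound: single test compound dose, 20 µM final, 1% DMSO / Times: overnight seeding, 90 min compound at 25 °C, 1 h detection / Technique: beta-gal luminescence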
APJ antag: antagonists of human APJ apelin receptor; CHO-K1 APJ beta-arrestin complementation, luminescence; 330,000 tested, 0.32% active; P35414; inhibition, % at 20 µM;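 active = inhibition above about 40% at 20 µM, limit read from the data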;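 also: cells challenged with 10 nM apelin-13 agonist together with compound; plate controls were apelin-13 plus DMSO wells for no effect and DMSO wells lacking apelin-13 for full effect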
CXCR6 block: blocks human CXCR6 beta-arrestin recruitment | O00574 | CHO-K1 PathHunter CXCR6 beta-arrestin, luminescence | AID 602244 | inhibition, % at 20 µM | 360,000 tested, 0.36% active; in the data active = inhibition above about 34%, passing the limit was not always enough;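 also: antagonist mode with CXCL16 agonist at 10 nM final; 0% = 10 nM CXCL16 with DMSO and 100% = unstimulated wells without agonist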
EBI2 antag conf: EBI2 (human) antagonism, single concentration confirmation; shares compounds with EBI2 block; EBI2 beta-arrestin luminescence, 7a,25-OHC antagonism; inhibition, % at 5 µM; 2,400 tested, 29% active;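 active = inhibition of at least 50%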
EBI2 ag: counter-screen for EBI2 antagonists: EBI2 agonist activity; shares compounds with EBI2 block; EBI2-expressing cells, agonist mode, luminescence, 60 min; 0% vehicle, 100% 7α,25-dihydroxycholesterol control; activation, % at 5 µM; 2,400 tested, under 10 active;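 active = activation of at least 50%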
bGal counter: inhibits E. coli beta-galactosidase, counter-screen for EBI2 antagonists. shares compounds with EBI2 block. purified beta-galactosidase, luminescent Galacton Star, 15 min. inhibition, % at 5 µM. 2,400 tested, 1% active. AID 652176;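 active = replicate-average signal at least 3 plate SD below neutral wells, shown as high inhibition, flagging enzyme-inhibiting false positives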;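 also: 0% = DMSO wells with enzyme and 100% = wells lacking enzyme; higher means stronger loss of beta-gal luminescence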
* = called active by the depositor; ! = repeats disagree.

O=C(/C=C/c1ccccc1)NCCSCc1ccc(Cl)cc1 was read as Beta2AR agonist -4, CCR6 antag 11, EBI2 block 52*, APJ agonist -10, APJ antag 5, CXCR6 block -7, EBI2 antag conf 15, EBI2 ag -2 and bGal counter -9.
Screening COc1ccc(-c2nc3ccccc3[nH]2)cc1 returned Beta2AR agonist -7, CCR6 antag -1, EBI2 block -6, APJ agonist 1, APJ antag 6 and CXCR6 block -2.
For COc1ccc(/C=N/NC(=O)CSc2nnc(CCCc3ccc(OC)c(C)c3)o2)cc1 the results were Beta2AR agonist -8, CCR6 antag 11, EBI2 block 47*, APJ agonist 0, APJ antag -7, CXCR6 block -5, EBI2 antag conf 16, EBI2 ag -1 and bGal counter -11.
Screening CCOC(=O)C1CCCN(C(=O)/C=C/c2ccc([N+](=O)[O-])cc2)C1 (centres undefined) returned Beta2AR agonist 5, CCR6 antag 2, EBI2 block 9, APJ agonist 0, APJ antag -4 and CXCR6 block -5.
Screening O=C(CSc1nc(-c2ccccc2)nc2c1Cc1ccccc1O2)Nc1ccccc1 returned APJ agonist 5 and APJ antag -7.
`CCOC(=O)CC1=CCc2c1ccc(OC)c2OC` gave Beta2AR agonist 2, CCR6 antag 0, EBI2 block -8 and CXCR6 block 1.
For CCOc1ccc(NC(=S)N(CCOC)C2CCN(C(C)C)CC2)cc1 the results were Beta2AR agonist -2, CCR6 antag -16, EBI2 block 54*, APJ agonist -4, APJ antag -20, CXCR6 block 5, EBI2 antag conf 23, EBI2 ag 2 and bGal counter 6.
Screening C=C1C(=O)[C@]23C[C@H]1CC[C@H]2[C@]1(C)[C@@H](OC(C)=O)CC[C@@](C)(C(=O)OC)[C@H]1C[C@@H]3OC(C)=O returned EBI2 block 39 and CXCR6 block 27.
For CCOC(=O)N1CCN(C(=O)/C=C/c2ccc(C(C)(C)C)cc2)CC1 the results were Beta2AR agonist 5, CCR6 antag 11, EBI2 block 62*, APJ agonist -1, APJ antag -9, CXCR6 block -4, EBI2 antag conf 53*, EBI2 ag 1 and bGal counter 8.
COc1ccc(-c2nnn(CC(=O)N(Cc3ccc(F)cc3)C(C(=O)NC3CCCC3)c3ccc(F)cc3)n2)cc1 (centres undefined) was read as Beta2AR agonist 9, CCR6 antag 4, EBI2 block 9, APJ agonist -1, APJ antag 15 and CXCR6 block 8.
For COc1ccc2c(CN(Cc3ccccc3)Cc3ccccc3)cc(=O)oc2c1 the results were EBI2 block 52*, CXCR6 block 6, EBI2 antag conf 21, EBI2 ag -1 and bGal counter -13.
`CCOc1ccc(S(=O)(=O)N2CCCC(C(=O)NCC3CCCO3)C2)cc1` (centres undefined) gave Beta2AR agonist -2, CCR6 antag 1, EBI2 block 3, APJ agonist -7, APJ antag -7 and CXCR6 block 0.
For O=C1C=C(Nc2ccc(Cl)cc2)CC(c2ccc(Cl)cc2)C1 (centres undefined) the results were Beta2AR agonist 5, CCR6 antag 19, EBI2 block 81*, APJ agonist -4, APJ antag 18, CXCR6 block -6, EBI2 antag conf 82*, EBI2 ag 1 and bGal counter -1.
O=C(c1ccc(F)cc1)C1CCN(C(=S)NCC2CCCO2)CC1 (centres undefined) was read as Beta2AR agonist 1, CCR6 antag 0, EBI2 block 51*, APJ agonist -3, APJ antag -2, CXCR6 block -7, EBI2 antag conf 16, EBI2 ag -1 and bGal counter -9.
Screening O=C1NN(c2ccccc2)C(=O)/C1=C/c1ccc(-c2ccc(C(=O)O)cc2)o1 returned Beta2AR agonist 2, CCR6 antag 34, EBI2 block -1, APJ agonist -4, APJ antag 39 and CXCR6 block 20.
CCN(Cc1ccccc1)N=Nc1ccccc1 was read as EBI2 block 10 and CXCR6 block 0.
O=C(c1cc2ccccc2o1)N1CCN(S(=O)(=O)c2cccs2)CC1 was read as Beta2AR agonist -1, CCR6 antag -7, EBI2 block 59*, APJ agonist 0, APJ antag -13, CXCR6 block -6, EBI2 antag conf 53*, EBI2 ag 1 and bGal counter 0.
`CC(C)Nc1ncnc2c1ncn2[C@H]1CN(Cc2ccc(-c3ccccc3)cc2)C[C@@H](CO)O1` gave EBI2 block 44*, CXCR6 block -4, EBI2 antag conf 27, EBI2 ag 0 and bGal counter -13.
`CCOc1ccc(NC(=S)N(CCOC)C(C)c2ccco2)cc1` (centres undefined) gave Beta2AR agonist 3, CCR6 antag 10, EBI2 block 55*, APJ agonist -2, APJ antag 3, CXCR6 block 9, EBI2 antag conf 13, EBI2 ag 0 and bGal counter 5.
CCCS(=O)(=O)N1CCN(C(=O)COc2ccc(OC)cc2)CC1 was read as Beta2AR agonist 3, CCR6 antag -8, EBI2 block 62*, APJ agonist -2, APJ antag -25, CXCR6 block 1, EBI2 antag conf 42, EBI2 ag 2 and bGal counter 11.
O=C1N=C(N2CCCCC2)S/C1=C\c1ccncc1 was read as Beta2AR agonist 0, CCR6 antag 2, EBI2 block 2, APJ agonist 1, APJ antag 1 and CXCR6 block -2.
